Assay [1] relates to Xenopus laevis. Briefly: Anesthetic effect on Xenopus laevis tadpole assessed as loss of righting reflex. The format is functional, organism-based. Summed up: (§1)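 Xenopus tadpoles were exposed to steroid at five or more concentrations, with 10 or more animals per concentration. Loss of righting or swimming reflex was scored. EC50 and Hill coefficient were fitted from the dose–response curves; mean ± SEM.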

Assay [2] relates to Oocyte. Briefly: Activity at rat GABA-A receptor alpha1beta2gamma2L expressed in Xenopus oocytes assessed as potentiation of GABA-induced chloride current at 0.1 uM by electrophysiological Method relative to control. In kind it is cell-based. The method in brief:
(§2)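 Oocytes expressing rat α1β2γ2L GABA-A receptors were recorded whole-cell. Compound at 0.1, 1 or 10 µM was co-applied with 2 µM GABA. Response is the current ratio with/without compound. At least four different oocytes per concentration; mean ± SEM.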

Assay [3] deals with Xenopus laevis. Briefly: Anesthetic effect on Xenopus laevis tadpole assessed as loss of swimming reflex at 3 uM. In kind it is functional, organism-based.
The subject of assay [4] is Oocyte. Briefly: Activity at rat GABA-A receptor alpha1beta2gamma2L expressed in Xenopus oocytes assessed as potentiation of GABA-induced chloride current at 10 uM by electrophysiological Method relative to control. In kind it is cell-based. The method in brief:
as §2

Assay [5] has as its system Xenopus laevis. Briefly: Anesthetic effect on Xenopus laevis tadpole assessed as loss of swimming reflex at 10 uM. In kind it is functional, organism-based.
Assay [6] deals with Oocyte. Briefly: Activity at rat GABA-A receptor alpha1beta2gamma2L expressed in Xenopus oocytes assessed as potentiation of GABA-induced chloride current at 1 uM by electrophysiological Method relative to control. The format is cell-based. Summed up: as §2
Assay [7] relates to Xenopus laevis. Briefly: Anesthetic effect on Xenopus laevis tadpole assessed as loss of swimming reflex. In kind it is functional, organism-based. The method in brief: as §1
Assay [8] has as its system Oocyte. Briefly: Activity at rat GABA-A receptor alpha1beta2gamma2L expressed in Xenopus oocytes assessed as increase in chloride current at 10 uM by electrophysiological Method relative to GABA. In kind it is cell-based. The method in brief:
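Direct gating measured without GABA. Current evoked by 10 µM steroid applied alone to oocytes expressing rat α1β2γ2L GABA-A receptors, expressed as a ratio to the current evoked by 2 µM GABA. Whole-cell recording. At least four oocytes per compound; mean ± SEM.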

The subject of assay [9] is Mus musculus. Briefly: Anesthetic effect in mouse assessed as duration of loss of righting reflex at 16 mg/kg, iv. In kind it is functional.
The test system of assay [10] is Mus musculus. Briefly: Anesthetic effect in mouse assessed as immediate loss of righting reflex at 16 mg/kg, iv. In kind it is functional, organism-based. More on the design: dose 16 mg/kg.
Assay [11] relates to Mus musculus. Briefly: Anesthetic effect in mouse assessed as time taken for recovery of righting effect and walking at 16 mg/kg, iv. In kind it is functional.
In assay [12] the test system is Mus musculus. Briefly: Anesthetic effect in mouse assessed as loss of righting reflex at 8 mg/kg, iv. More on the design: dose 8 mg/kg. The format is functional, organism-based.
Assay [13] has as its system Xenopus laevis. Briefly: Anesthetic effect on Xenopus laevis tadpole assessed as loss of swimming reflex at 30 uM. In kind it is functional, organism-based.
In assay [14] the test system is Mus musculus. Briefly: Anesthetic effect in mouse assessed as duration of loss of righting reflex at 8 mg/kg, iv. The format is functional.

Active and inactive are the calls of the source. No cut-off for these calls is given here.

As usually defined, the EC50 is the midpoint of the concentration-response curve.

`C/C(C#N)=C1/CC[C@H]2[C@@H]3CC[C@H]4C[C@H](O)CC[C@]4(C)[C@H]3C(=O)C[C@]12C`: the results for the EC50 in the assay on Xenopus laevis [1] and in the assay with Xenopus laevis [7] were 2.09 µM and 10 µM, respectively. The fold change (FC) was determined as 0.9 in the assay with Oocyte [2], 1.53 in the assay with Oocyte [4], 0.86 in the assay on Oocyte [6] and 0.05 in the assay on Oocyte [8]. In addition, the outcome in the assay on Xenopus laevis [3] was Active. Also, the outcome in the assay on Xenopus laevis [5] was inactive.
With `C[C@]12CC[C@@H](O)C[C@@H]1CC[C@@H]1[C@@H]2C(=O)C[C@]2(C)C(C=O)=CC[C@@H]12`, in the assay on Xenopus laevis [1], the EC50 was determined as 3.22 µM. Besides, the result in the assay on Xenopus laevis [3] was Active. In the assay on Xenopus laevis [5], the result was inactive.
Regarding `C/C(C#N)=C1\CC[C@H]2[C@@H]3CC[C@H]4C[C@H](O)CC[C@]4(C)[C@H]3C(=O)C[C@]12C`, the EC50 in the assay on Xenopus laevis [1] was determined as 2.71 µM; in the assay with Xenopus laevis [7], 5.48 µM. In addition, the fold change (FC) with Oocyte [2] amounted to 0.9; in the assay with Oocyte [4] it was 5.02; in the assay with Oocyte [6] it was 1.52; with Oocyte [8], 0.04. In addition, the outcome in the assay on Xenopus laevis [3] was Active. Further, the outcome with Xenopus laevis [5] was inactive.
On to `CC(=O)[C@H]1CC[C@H]2[C@@H]3CC[C@H]4C[C@H](O)CC[C@]4(C)[C@H]3C(=O)C[C@]12C` [ALFAXALONE], for which the Time in the assay on Mus musculus [9] is 4 min; with Mus musculus [11], 1 min. Besides, the outcome with Mus musculus [10] was Active. The result in the assay with Mus musculus [12] was inactive.
As for `C[C@]12CC[C@@H](O)C[C@@H]1CC[C@@H]1[C@@H]2C(=O)C[C@]2(C)/C(=C/C#N)CC[C@@H]12`, the EC50 in the assay with Xenopus laevis [1] was found to be 9.15 µM; in the assay on Xenopus laevis [7], 17.3 µM. The result in the assay on Xenopus laevis [13] was inactive. In addition, the result with Xenopus laevis [5] was Active.
With `C[C@]12CC[C@@H](O)C[C@@H]1CC[C@@H]1[C@@H]2C(=O)C[C@]2(C)/C(=C\C#N)CC[C@@H]12`, the outcome in the assay on Xenopus laevis [3] was Active. Also, the outcome in the assay on Xenopus laevis [5] was inactive. Besides, the Time with Mus musculus [9] is listed as 4 min; with Mus musculus [14] it was 1.5 min. Moreover, the EC50 with Xenopus laevis [7] amounted to 5.48 µM.
`C[C@]12CC[C@@H](O)C[C@@H]1CC[C@H]1[C@@H]3CC[C@H](CC#N)[C@@]3(C)CC(=O)[C@@H]12`: in the assay with Xenopus laevis [1], the EC50 is 3.58 µM. Besides, the fold change (FC) with Oocyte [2] stood at 0.91; in the assay with Oocyte [4], 4.67; in the assay with Oocyte [6], 1.13; in the assay with Oocyte [8], 0.01. The outcome in the assay on Xenopus laevis [3] was Active. The result in the assay on Xenopus laevis [5] was inactive.
Regarding `C[C@]12CC[C@@H](O)C[C@@H]1CC[C@H]1[C@@H]3CC[C@H](C=O)[C@@]3(C)CC(=O)[C@@H]12`, in the assay with Xenopus laevis [1], the EC50 worked out at 3.98 µM. The result in the assay with Xenopus laevis [3] was Active. Besides, the result with Xenopus laevis [5] was inactive.

The record behind these values is ChEMBL document CHEMBL1781933, “Neurosteroid analogues. 16. A new explanation for the lack of anesthetic effects of δ(16)-alphaxalone and identification of a δ(17(20)) analogue with potent anesthetic activity” (J Med Chem, 2011).
